The text below walks through data of ChEMBL document CHEMBL4513216, “Probing the Open Global Health Chemical Diversity Library for Multistage-Active Starting Points for Next-Generation Antimalarials” (ACS Infect Dis, 2020).

The nature of the data set: Toxicity liver stage against HepG2, at 10uM. In kind it is cell-based. On the set-up: test concentration 10 uM, cell line HepG2-A16-CD81EGFP. Conditions: human, HepG2-A16-CD81EGFP cells; read-out: INHIBITION
The method in brief: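 Uninfected HepG2-A16-CD81EGFP cells, 3 × 10^3 per well, 1536-well, plated on prespotted compound at 10 μM final, parasite-free screening media added to match infected plates; puromycin 10 μM positive, DMSO 0.5% negative; run in parallel with 48 h PbLuc assay at 37 °C, 5% CO2; viability by CellTiter-Glo luminescence, normalized to controls.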

With `O=C(O)c1ccc(N2CCC(Oc3ccc(Cl)cc3)CC2)nc1`, the cytotoxicity at 10 µM was -55.6%.

`CCc1nc(-c2ccc(NC(=O)N3CCC4(CC3)OCCO4)cc2)no1`: the cytotoxicity at 10 µM was determined as 7.27%.

Consider `Cc1cc(NC(=O)c2ccc(F)cc2F)n(C)n1`, for which the cytotoxicity at 10 µM was -2.18%.

As to `Cc1nn(C)c2c(N3CCN(C(=O)C4CC4)CC3)ncnc12`, the cytotoxicity at 10 µM turned out to be 9.02%.

Regarding `O=C(C1CCCO1)N1CCC(O)(Cn2ccc3ccncc32)CC1` (stereo unspecified), the cytotoxicity at 10 µM is -29.9%.

Regarding `O=c1ccn(Cc2nc(-c3ccccc3F)cs2)c(=O)[nH]1`, the cytotoxicity at 10 µM is -1.2%.

With `CC1CN(C(=O)CCc2cc(Br)cs2)CCO1` (stereo unspecified), the cytotoxicity at 10 µM is -8.48%.

For the compound `CCc1nc(C)sc1CN1CC[C@](O)(CC)[C@H](O)C1`, the cytotoxicity at 10 µM is -5.61%.

For the compound `CNC(=O)C1Cn2ccnc2C2(CCN(Cc3ccncc3)CC2)O1` (stereo unspecified), the cytotoxicity at 10 µM was -74.9%.

`CS(=O)(=O)N1CC[C@H]2OCC[C@@]2(C(=O)NCC2CC2)C1`: the cytotoxicity at 10 µM is -98.2%.

For `Cc1ccc(N2C[C@H]3OCC[C@H]3[C@H](C(=O)NCc3ccco3)C2)nn1`, the cytotoxicity at 10 µM is -67.4%.

With `OCc1ccc(Cl)c(NCc2cccnc2)c1`, the cytotoxicity at 10 µM is 3.12%.

Regarding `CCN1CCCC1CNC(=O)Cc1c(C)n[nH]c1-c1ccc(OC)cc1` (stereo unspecified), the cytotoxicity at 10 µM is -3.72%.

As for `CSc1ccc(CNC2CCCc3c2cnn3C)cc1` (stereo unspecified), the cytotoxicity at 10 µM came out at 0.684%.

With `CCc1nc2n(n1)CC(NCc1nc3ccccc3nc1C)CC2` (stereo unspecified), the cytotoxicity at 10 µM was -141%.

Regarding `Cc1cc(Cl)c(C)c(S(=O)(=O)N2CCN(Cc3ccccn3)CC2)c1Cl`, the cytotoxicity at 10 µM is -7.06%.

On to `COc1ccccc1[C@@H]1CN(Cc2ccc3nsnc3c2)C[C@H]1C(=O)O`, for which the cytotoxicity at 10 µM is -4.18%.

Regarding `Cc1cc(N2CCCC2(C)c2nc(C)cc(C(=O)N(C)C)n2)ncn1` (stereo unspecified), the cytotoxicity at 10 µM was -0.846%.

As to `O=C(O)[C@]12CCCN(Cc3ccco3)C[C@H]1CN(c1ncccn1)C2`, the cytotoxicity at 10 µM stood at 7.34%.

In the case of `Cc1nc(C)n(CC2CCCN2Cc2cn3ccsc3n2)n1` (stereo unspecified), the cytotoxicity at 10 µM is -10.7%.

For the compound `CNS(=O)(=O)c1ccccc1N1CCN(C(=O)NC(C)C)CC1`, the cytotoxicity at 10 µM came to 9.44%.

Consider `COc1ccc(S(=O)(=O)N[C@H]2CN(C(C)=O)C[C@@H]2C2CC2)cc1C`, for which the cytotoxicity at 10 µM came to 4.57%.

In the case of `COc1ccc(C)cc1NC(=O)c1c(C)cn(C)c1CC(=O)O`, the cytotoxicity at 10 µM is -0.713%.

Turning to `CCn1ncc2c1NC(=O)C(C#N)C21CCCC1` (stereo unspecified), the cytotoxicity at 10 µM is -0.242%.

In the case of `N#CCCN(Cc1ccccn1)C(=O)Nc1cccc(F)c1`, the cytotoxicity at 10 µM was 3.43%.

As to `O=C(Cc1ccsc1)N1CCCCC1c1ccn2ccnc2n1` (stereo unspecified), the cytotoxicity at 10 µM is -9.91%.

Consider `CN1CCCC2(CCN(c3cc(C(F)(F)F)nc(N(C)C)n3)C2)C1=O` (stereo unspecified), for which the cytotoxicity at 10 µM came out at 13.1%.

Take `O=C1C(NS(=O)(=O)c2ccc(F)cc2F)CCN1Cc1ccccc1` (stereo unspecified): the cytotoxicity at 10 µM is -0.885%.

As for `CN(C)CCNc1cc(-c2ncccn2)c2cc[nH]c2n1`, the cytotoxicity at 10 µM was determined as 6.39%.

`Cc1ccc(C(=O)N2CCC3(CCCN(c4ccc(C)nn4)C3)C2)cn1` (stereo unspecified): the cytotoxicity at 10 µM was -112%.

As to `Cc1cc(F)cc(S(=O)(=O)NC(=O)CCc2cncc(F)c2)c1`, the cytotoxicity at 10 µM worked out at 7.78%.

On to `CN(C)C(=O)N1CCN(Cc2nnc(C(C)(C)C)o2)CC1`, for which the cytotoxicity at 10 µM came out at 0.278%.

Consider `CC(C)Sc1nnnn1C1CCCC1`, for which the cytotoxicity at 10 µM was -8.61%.

Turning to `COc1cc(-c2n[nH]c(CN)n2)cc(OC)c1OC`, the cytotoxicity at 10 µM was 2.45%.

Take `O=C1CCCN1Cc1nnc2n1CCCN(C(=O)c1ccco1)C2`: the cytotoxicity at 10 µM was determined as 8.3%.

Consider `Cn1ccnc1CN1CCN(CC(O)c2ccc(F)cc2)CC1` (stereo unspecified), for which the cytotoxicity at 10 µM is -21.8%.

Consider `Cc1cc(N(C)C)nc(C2CCCN2)n1` (stereo unspecified), for which the cytotoxicity at 10 µM was -11.1%.

Consider `CCOCC1CN(Cc2ccc(F)cc2)Cc2nn(C)cc21` (stereo unspecified), for which the cytotoxicity at 10 µM is -83.3%.

Take `CC(c1ncc(-c2ccccc2)o1)N1CCN(C(=O)N(C)C)CC1` (stereo unspecified): the cytotoxicity at 10 µM was -12.1%.

On to `Cc1nccc(CN2Cc3nccn3CC2c2ccccc2)n1` (stereo unspecified), for which the cytotoxicity at 10 µM is 3.1%.

Take `Cn1ccnc1CCC1CCCCN1Cc1cnc(N2CCCC2)nc1` (stereo unspecified): the cytotoxicity at 10 µM worked out at 1.43%.

For the compound `COCC1CN(Cc2ccc3c(c2)OCO3)Cc2ncn(C)c21` (stereo unspecified), the cytotoxicity at 10 µM was found to be 4.18%.

For the compound `CC(C)C(=O)NS(=O)(=O)c1ccc(C#N)cc1C(F)(F)F`, the cytotoxicity at 10 µM was -12.3%.

On to `CCCc1ccc(S(=O)(=O)NC(=O)CCC2CCCO2)cc1` (stereo unspecified), for which the cytotoxicity at 10 µM was -25.7%.

Take `CCC(=O)N1CCC2(CCC(N3CCCC3)c3ccccc32)CC1` (stereo unspecified): the cytotoxicity at 10 µM is -6.23%.

For `COC(=O)c1ccc(-c2cc(C(F)(F)F)cc(N(C)C)n2)cc1`, the cytotoxicity at 10 µM was -0.409%.

Regarding `COc1ccc(CN(C)CC2(O)CCN(C(=O)c3cccn3C)C2)cc1` (stereo unspecified), the cytotoxicity at 10 µM worked out at 5.4%.

With `O=C(NCC(F)(F)F)C1=NOC2(CCCNC2)C1` (stereo unspecified), the cytotoxicity at 10 µM is 2.16%.

For `CCN(c1ccc(C(=O)N2CCCCC2)cc1)S(=O)(=O)CC`, the cytotoxicity at 10 µM was determined as 1.85%.

`O=C1NCC[C@]12CN(Cc1ccco1)C[C@H]2c1ccccc1`: the cytotoxicity at 10 µM is -139%.

As to `O=C1CN(C(=O)CNC(CC(F)(F)F)c2ccc(F)cc2)CCN1` (stereo unspecified), the cytotoxicity at 10 µM was determined as 10.4%.

Regarding `CCc1c(C)nc2ccccc2c1N1CCC(C(=O)NC)CC1`, the cytotoxicity at 10 µM stood at 3.85%.

As to `CC(=O)NCC(=O)N1C[C@H](OCc2cccnc2)[C@H]2COC[C@H]21`, the cytotoxicity at 10 µM was -7.12%.

Regarding `CN1CCN(c2nc(-c3cnn(C)c3)cs2)CC1`, the cytotoxicity at 10 µM was -0.186%.

Take `CCCS(=O)(=O)N1C[C@@H](Oc2ccccn2)[C@H]2OCCC[C@H]21`: the cytotoxicity at 10 µM turned out to be 0.516%.

With `Cc1ccc(NC(=O)c2cc3c(=O)n(C)c(=O)n(C)c3nc2C)cc1Cl`, the cytotoxicity at 10 µM is -7.15%.

`CC(C)c1nc(CN(C)C(=O)C2CC(=O)N(Cc3ccncc3)C2)cs1` (stereo unspecified): the cytotoxicity at 10 µM is -3.75%.

On to `Cc1ccc(CN2CCC3(CCC(=O)N3CC(=O)N(C)C)CC2)s1`, for which the cytotoxicity at 10 µM was -2.45%.

As to `Cc1oc(CN(C)C(=O)c2ccc(Br)cc2)cc1C(=O)O`, the cytotoxicity at 10 µM came out at 5.5%.

Consider `Cc1ccc(N2CCCC(NCc3ccc(C)o3)C2)nn1` (stereo unspecified), for which the cytotoxicity at 10 µM was 0.0722%.

Take `COc1cnc(N2CCCC(c3ncc[nH]3)C2)nc1` (stereo unspecified): the cytotoxicity at 10 µM was -0.268%.

`Cn1c(C(N)=O)cc2c1CN(C(=O)C1CCCN(C3CCCC3)C1)CC2` (stereo unspecified): the cytotoxicity at 10 µM is -47.1%.

As for `CS(=O)(=O)CCC(=O)NC1(c2cccc(Br)c2)CC1`, the cytotoxicity at 10 µM was -11.1%.

Regarding `CC(C)[C@H]1CN(Cc2nccn2C)C[C@@H]1NC(=O)COCC(N)=O`, the cytotoxicity at 10 µM was -0.0298%.

Regarding `CC(c1ccc(F)cc1F)N1CCN(Cc2nccn2C)CC1` (stereo unspecified), the cytotoxicity at 10 µM was -11.7%.

Take `CCN(C(=O)c1nc2c(s1)CCCN2S(C)(=O)=O)C(C)C`: the cytotoxicity at 10 µM stood at 3.99%.

`NCCN1CCC(c2nnc(Cn3ccnc3)n2C2CC2)CC1`: the cytotoxicity at 10 µM was -3.07%.

Consider `CCCS(=O)(=O)N1CCC2(CN(c3ccccc3)C(=O)CN2C)C1` (stereo unspecified), for which the cytotoxicity at 10 µM amounted to 4.15%.

Turning to `O=C(NCCCn1cccn1)c1csc2c1CCCC2`, the cytotoxicity at 10 µM was -10.2%.

As to `CCO[C@H]1C[C@@H](O)C12CCN(S(=O)(=O)c1ccccc1OC)CC2`, the cytotoxicity at 10 µM was found to be 2.01%.

Take `Cc1occc1C(=O)N1CCC2(CCN(Cc3nccs3)CC2)C1`: the cytotoxicity at 10 µM is -5.33%.
